SMILES strings stand for the structures. Activity calls are given as the source filed them. No cut-off for these calls is given here.

A short description of series [1]: Genotoxicity in human SH-SY5Y cells assessed as nuclear abnormalities by measuring total notched mutations at 100 ug/ml incubated for 24 hrs by Hoechst 33258 staining based fluorescent microscopy (reference value: 5). It is filed as toxicity, cell-based. The conditions noted are these: dose 100 µg/ml.
For another series, the target named is Beta-secretase 1 (Homo sapiens, UniProt P56817). Description: Inhibition of BACE1 (unknown origin) expressed in baculovirus expression system using Rh-EVNLDAEFKQuencher peptide substrate incubated for 90 mins by FRET assay.
The test system of series [2] is SH-SY5Y. The series can be described thus: Neuroprotective activity against amyloid beta 1-42-treated human SH-SY5Y cells assessed as decrease in AChE activity incubated for 30 mins by microplate reader analysis (reference value: 459.6 +/- 32.152 mU/ml). It counts as functional. Particulars: dose 0.5 mM.
The next series addresses Acetylcholinesterase (Homo sapiens, UniProt P22303). Description: Inhibition of AChE (unknown origin) using acetylthiocholine iodide as substrate prewarmed for 10 mins followed by substrate addition measured after 15 mins by DTNB assay. Put shortly:
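Purified AChE at 0.005 unit per well in 50 mM Na2HPO4, pH 7.7. Test compound at 0.5 mM per well, read at 405 nm, then preincubated 10 min at 37 °C. Started with acetylthiocholine iodide and DTNB (each 0.5 mM per well). Absorbance at 405 nm after 15 min at 37 °C. Eserine reference, triplicate; % inhibition versus control, IC50 by kinetics fitting.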

Series [3] relates to SH-SY5Y. Description: Antialzheimer activity against RA/BDNF-treated human SH-SY5Y cells assessed as cell viability at 12.5 to 100 ug/ml incubated for 24 hrs by MTT assay. The conditions noted are these: dose 12.5-100 µg/ml. It is filed as functional, cell-based. The method, boiled down: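 SH-SY5Y grown in DMEM:F12 with 10% FBS at 37 °C, 5% CO2. Differentiated with 10 µM retinoic acid to day 8 (3% FBS medium refreshed every 2 days), then 25 nM BDNF for 5 days. Compound exposure, then MTT for 3 h at 37 °C. Formazan dissolved in DMSO, absorbance at 570 nm. 1.0% Triton X-100 as control.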
(Tetrazolium assays rely on reduction of a dye to a coloured formazan, in cell work by metabolically active cells.)

Series [4] in a line: Genotoxicity in human SH-SY5Y cells assessed as mean nuclear abnormalities measured per 1000 cells at 100 ug/ml incubated for 24 hrs by Hoechst 33258 staining based fluorescent microscopy (reference value: 0.016 +/- 0.007). It is filed as toxicity, cell-based. Particulars: dose 100 µg/ml.
The nature of series [5]: Genotoxicity in human SH-SY5Y cells assessed as nuclear abnormalities by measuring total lobbed nucleus at 100 ug/ml incubated for 24 hrs by Hoechst 33258 staining based fluorescent microscopy (reference value: 5). It is filed as toxicity, cell-based. The conditions noted are these: dose 100 µg/ml.
Series [6] has as its system SH-SY5Y. Description: Neuroprotective activity against amyloid beta 1-42-treated human SH-SY5Y cells assessed as decrease in beta-secretase activity measured per mg protein incubated for 30 mins by microplate reader analysis (reference value: 54.35 +/- 4.34 RFU). Particulars: 0.5 h. It is filed as functional.
In series [7] the test system is SH-SY5Y. The series can be described thus: Neuroprotective activity against amyloid beta 1-42-treated human SH-SY5Y cells assessed as increase in cell viability at 50 ug/ml incubated for 24 hrs by MTT assay relative to control. The conditions noted are these: dose 50 µg/ml.
In series [8] the test system is SH-SY5Y. Description: Neuroprotective activity against amyloid beta 1-42-treated human SH-SY5Y cells assessed as reduction in beta amyloid aggregation by Congo Red dye based analysis relative to control. It is filed as functional. More on the design: scale not given: the % may be the effect or the level left. Put shortly: (§1)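 SH-SY5Y differentiated with RA then BDNF. Aβ1-42 pre-fibrillized at 20 µM in medium for 24 h, then 20 µM added with compounds for 24 h. Cells fixed in 4% paraformaldehyde at 4 °C for 30 min. Stained with 1 µM Congo red for 1 h in the dark, washed with PBS, dye extracted into DMSO, absorbance at 497 nm.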

Series [9] can be described thus: Genotoxicity in human SH-SY5Y cells assessed as nuclear abnormalities by measuring total micronucleus at 100 ug/ml incubated for 24 hrs by Hoechst 33258 staining based fluorescent microscopy (reference value: 6). The conditions noted are these: dose 100 µg/ml. It counts as toxicity, cell-based.
Series [10] concerns SH-SY5Y. The series can be described thus: Neuroprotective activity against amyloid beta 1-42-treated human SH-SY5Y cells assessed as reduction in beta amyloid aggregation by Congo Red dye based analysis. It counts as functional, cell-based. The method, boiled down:
as §1

Series [11] relates to SH-SY5Y. The series can be described thus: Neuroprotective activity against amyloid beta 1-42-treated human SH-SY5Y cells assessed as increase in cell viability at 25 ug/ml incubated for 24 hrs by MTT assay relative to control. The conditions noted are these: dose 25 µg/ml.

Sequence of Beta-secretase 1 (P56817 whole entry): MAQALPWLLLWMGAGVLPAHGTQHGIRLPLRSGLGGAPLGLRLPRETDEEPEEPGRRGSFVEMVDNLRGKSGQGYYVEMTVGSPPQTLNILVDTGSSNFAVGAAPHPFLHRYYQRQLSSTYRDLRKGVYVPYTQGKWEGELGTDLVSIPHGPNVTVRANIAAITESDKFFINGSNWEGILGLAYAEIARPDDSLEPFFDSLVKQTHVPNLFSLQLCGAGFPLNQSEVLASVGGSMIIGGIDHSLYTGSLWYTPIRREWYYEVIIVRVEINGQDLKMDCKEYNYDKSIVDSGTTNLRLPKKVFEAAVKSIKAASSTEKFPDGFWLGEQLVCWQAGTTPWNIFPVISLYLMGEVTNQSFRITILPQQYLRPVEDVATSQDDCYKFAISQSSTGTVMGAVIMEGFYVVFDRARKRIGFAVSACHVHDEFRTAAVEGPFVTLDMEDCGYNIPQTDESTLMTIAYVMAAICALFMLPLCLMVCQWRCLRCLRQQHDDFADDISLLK
Sequence of Acetylcholinesterase (P22303 whole entry): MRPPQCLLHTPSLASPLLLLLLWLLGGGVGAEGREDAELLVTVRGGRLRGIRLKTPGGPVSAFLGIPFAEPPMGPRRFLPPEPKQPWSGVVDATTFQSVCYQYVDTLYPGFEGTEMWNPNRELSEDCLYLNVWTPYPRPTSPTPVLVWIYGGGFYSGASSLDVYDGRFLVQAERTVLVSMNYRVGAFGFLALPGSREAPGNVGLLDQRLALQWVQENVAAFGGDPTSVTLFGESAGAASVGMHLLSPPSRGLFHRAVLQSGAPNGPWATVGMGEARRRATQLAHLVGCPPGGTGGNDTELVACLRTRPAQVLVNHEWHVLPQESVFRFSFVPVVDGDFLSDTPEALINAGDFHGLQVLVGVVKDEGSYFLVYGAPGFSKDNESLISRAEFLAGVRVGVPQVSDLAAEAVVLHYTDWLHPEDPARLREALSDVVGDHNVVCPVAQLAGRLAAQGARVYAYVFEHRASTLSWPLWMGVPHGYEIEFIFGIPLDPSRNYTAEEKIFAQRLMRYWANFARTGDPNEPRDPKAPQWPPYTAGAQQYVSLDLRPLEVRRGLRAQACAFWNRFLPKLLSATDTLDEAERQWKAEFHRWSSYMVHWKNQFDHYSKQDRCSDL

Broadly, the IC50 is the concentration that gives 50% inhibition. On to `COc1ccc(/C=C/c2nc(-c3ccc(OC)cc3)cs2)cc1`, for which the Activity in series [1] is recorded as 5; in the series with SH-SY5Y [2] it was 397.6 mU/ml; in series [4], 0.017; in series [5], 6; in the series on SH-SY5Y [6] it was 14.13 RFU; in the series on SH-SY5Y [7], ~34%. Further, the values for the Activity (with SH-SY5Y [8]; in series [9]) were >80% and 6, respectively. For the same compound, the IC50 against Beta-secretase 1 was 78.2 µM; on Acetylcholinesterase, 197 µM. Moreover, the outcome in the series with SH-SY5Y [3] was Active.
As for `Brc1ccc(-c2csc(/C=C/c3ccccc3)n2)cc1`, the Activity in series [1] is given as 9; with SH-SY5Y [2], 375.6 mU/ml; in series [4], 0.017; in series [5], 5; in the series with SH-SY5Y [6], 17.41 RFU; in the series on SH-SY5Y [11], ~30%. Further, in series [9], the Activity amounted to 4. Also, the IC50 against Beta-secretase 1 is 44.4 µM; on Acetylcholinesterase, 229 µM. Moreover, the result with SH-SY5Y [3] and with SH-SY5Y [10] was Active.
